Reference: ChEMBL document CHEMBL2346655, “Synthesis and in vitro biological evaluation of 2,6,9-trisubstituted purines targeting multiple cyclin-dependent kinases” (Eur J Med Chem, 2013)
Active and inactive are the calls of the source. No cut-off for these calls is given here.

Experiments:
[1] = tested on: HCT-116; assay: Induction of apoptosis in human HCT116 cells assessed as change in PUMA level up to 5 uM after 24 hrs by immunoblotting analysis; assay type: functional, cell-based
How it was run: (§1)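 Cells were treated for 24 h, harvested directly into Laemmli sample buffer, and run on SDS-PAGE. Proteins were blotted to nitrocellulose, blocked, probed overnight with primary antibodies, then with peroxidase-linked secondaries. Bands were detected by ECL with a CCD camera. PCNA and tubulin served as loading references.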

[2] = tested on: HCT-116; assay: Cell cycle arrest in human HCT116 cells assessed as accumulation at subG1 phase at 5 uM after 24 hrs by propidium iodide staining-based flow cytometric analysis (reference value: 1.4%); assay type: functional
How it was run: (§2)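 Sub-confluent cells treated at several concentrations for 24 h, then pulsed with 10 μM BrdU for 30 min at 37 °C before harvest. Cells were PBS-washed, fixed in 70% ethanol, denatured in 2 M HCl and neutralized. Stained with fluorescein anti-BrdU and propidium iodide; DNA content read by flow cytometry with 488 nm excitation.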

[3] = tested on: K562; assay: Induction of apoptosis in human K562 cells assessed as change in PUMA level up to 5 uM after 24 hrs by immunoblotting analysis; assay type: functional, cell-based; how it was run: as §1
[4] = tested on: K562; assay: Cell cycle arrest in human K562 cells assessed as accumulation at S phase at 1 uM after 24 hrs by propidium iodide staining-based flow cytometric analysis (reference value: 38.8%); assay type: functional; how it was run: as §2
[5] = tested on: K562; assay: Induction of apoptosis in human K562 cells assessed as PARP cleavage up to 5 uM after 24 hrs by immunoblotting analysis; assay type: functional, cell-based; how it was run: as §1
[6] = tested on: HCT-116; assay: Cell cycle arrest in human HCT116 cells assessed as accumulation at subG1 phase at 0.2 uM after 24 hrs by propidium iodide staining-based flow cytometric analysis (reference value: 1.4%); assay type: functional; how it was run: as §2
[7] = tested on: K562; assay: Induction of apoptosis in human K562 cells assessed as change in BCL2 level up to 5 uM after 24 hrs by immunoblotting analysis; assay type: functional, cell-based; how it was run: as §1
[8] = tested on: K562; assay: Cell cycle arrest in human K562 cells assessed as accumulation at G2/M phase at 1 uM after 24 hrs by propidium iodide staining-based flow cytometric analysis (reference value: 13.8%); assay type: functional; how it was run: as §2
[9] = tested on: K562; assay: Cell cycle arrest in human K562 cells assessed as accumulation at subG1 phase at 5 uM after 24 hrs by propidium iodide staining-based flow cytometric analysis (reference value: 2.4%); assay type: functional; how it was run: as §2
[10] = tested on: HCT-116; assay: Cell cycle arrest in human HCT116 cells assessed as accumulation at G2/M phase at 1 uM after 24 hrs by propidium iodide staining-based flow cytometric analysis (reference value: 19.6%); assay type: functional; how it was run: as §2
[11] = tested on: CCRF-CEM; assay: Cytotoxicity against human CEM cells assessed as reduction in number of viable cells after 72 hrs by fluorescence assay; assay type: functional, cell-based
How it was run: (§3)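 Three-fold compound dilutions tested in triplicate on cultured cells for 72 h. Viable cells detected by adding Calcein AM and reading fluorescence at 485/538 nm (ex/em).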

[12] = tested on: K562; assay: Cell cycle arrest in human K562 cells assessed as accumulation at G2/M phase at 0.2 uM after 24 hrs by propidium iodide staining-based flow cytometric analysis (reference value: 13.8%); assay type: functional; how it was run: as §2
[13] = tested on: K562; assay: Cell cycle arrest in human K562 cells assessed as accumulation at G1 phase at 1 uM after 24 hrs by propidium iodide staining-based flow cytometric analysis (reference value: 47.3%); assay type: functional; how it was run: as §2
[14] = tested on: HCT-116; assay: Ratio of roscovitine IC50 to compound IC50 for human HCT116 cells; assay type: functional
How it was run: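 Cytotoxicity IC50s underlying the ratio: cells treated in triplicate with three-fold compound dilutions for 72 h, then Calcein AM added and live-cell fluorescence read at 485/538 nm (ex/em).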

[15] = tested on: G-361; assay: Cytotoxicity against human G361 cells assessed as reduction in number of viable cells after 72 hrs by fluorescence assay; assay type: functional, cell-based; conditions: G-361, 72 h; how it was run: as §3
[16] = tested on: HCT-116; assay: Cell cycle arrest in human HCT116 cells assessed as accumulation at G1 phase at 1 uM after 24 hrs by propidium iodide staining-based flow cytometric analysis (reference value: 48.8%); assay type: functional; how it was run: as §2
[17] = tested on: K562; assay: Cell cycle arrest in human K562 cells assessed as accumulation at G1 phase at 5 uM after 24 hrs by propidium iodide staining-based flow cytometric analysis (reference value: 47.3%); assay type: functional; how it was run: as §2
[18] = target: CDK9/cyclin T1 (Homo sapiens, UniProt P50750); assay: Inhibition of CDK9/CyclinT1 (unknown origin) using (YSPTSPS)2KK as substrate; assay type: protein-complex assay
CDK9/cyclin T1, sequence (O60563 whole entry): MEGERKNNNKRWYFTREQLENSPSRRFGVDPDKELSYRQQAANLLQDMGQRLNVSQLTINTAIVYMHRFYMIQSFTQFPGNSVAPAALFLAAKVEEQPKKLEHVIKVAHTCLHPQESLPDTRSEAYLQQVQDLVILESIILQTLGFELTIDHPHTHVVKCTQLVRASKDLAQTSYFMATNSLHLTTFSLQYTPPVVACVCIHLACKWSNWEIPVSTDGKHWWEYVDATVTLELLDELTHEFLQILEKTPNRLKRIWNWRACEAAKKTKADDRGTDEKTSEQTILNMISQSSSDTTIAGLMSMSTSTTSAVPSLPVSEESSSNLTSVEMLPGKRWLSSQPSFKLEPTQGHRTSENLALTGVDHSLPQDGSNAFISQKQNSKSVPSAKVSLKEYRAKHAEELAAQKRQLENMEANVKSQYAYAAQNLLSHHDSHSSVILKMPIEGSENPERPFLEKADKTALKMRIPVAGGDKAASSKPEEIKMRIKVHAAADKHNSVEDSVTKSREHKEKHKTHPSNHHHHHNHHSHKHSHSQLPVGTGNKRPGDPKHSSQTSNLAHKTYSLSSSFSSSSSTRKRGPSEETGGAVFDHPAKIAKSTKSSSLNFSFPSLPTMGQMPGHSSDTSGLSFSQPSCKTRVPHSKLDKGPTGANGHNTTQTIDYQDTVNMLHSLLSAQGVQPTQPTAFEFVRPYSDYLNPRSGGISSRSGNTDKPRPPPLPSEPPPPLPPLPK
CDK9/cyclin T1, sequence (P50750 whole entry): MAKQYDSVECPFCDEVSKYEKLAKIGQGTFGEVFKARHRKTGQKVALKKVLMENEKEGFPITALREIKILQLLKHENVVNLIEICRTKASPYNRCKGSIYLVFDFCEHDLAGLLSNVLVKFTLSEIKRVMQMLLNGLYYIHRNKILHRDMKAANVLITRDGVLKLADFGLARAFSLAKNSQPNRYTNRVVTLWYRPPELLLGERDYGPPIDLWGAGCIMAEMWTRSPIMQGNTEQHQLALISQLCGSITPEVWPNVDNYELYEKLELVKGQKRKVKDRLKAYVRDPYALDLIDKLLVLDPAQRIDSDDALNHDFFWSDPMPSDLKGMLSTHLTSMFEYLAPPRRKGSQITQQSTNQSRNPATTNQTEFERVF
How it was run: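 Buffer was 60 mM HEPES-NaOH pH 7.5, 3 mM MgCl2, 3 mM MnCl2, vanadate, DTT and PEG. Reactions were stopped with H3PO4 and spotted on P-81 paper, which was then washed. Radioactivity was imaged; IC50 taken from dose–response curves.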

[19] = target: T1, CDK9/cyclin T1 (Homo sapiens) (UniProt O60563+P50750); assay: Inhibition of CDK9/CyclinT1-mediated phosphorylation of RNA polymerase 2 at Ser5 in human HCT116 cells up to 25 uM after 24 hrs by immunoblotting analysis; assay type: cell-based; conditions: HCT-116
How it was run: (§4)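 Immunoblot: cells lysed by harvesting in Laemmli sample buffer, proteins run on SDS-PAGE, electroblotted to nitrocellulose, blocked, primary antibodies overnight, peroxidase-conjugated secondaries, ECL detection by CCD camera. Antibodies included anti-phospho RNA polymerase II (S2), anti-RNA polymerase II (ARNA-3), anti-p53 (DO-1), anti-p21waf1 (118), anti-PCNA.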

[20] = target: Cyclin-dependent kinase 7/ cyclin H (Homo sapiens) (UniProt P51946+P50613); assay: Inhibition of CDK7/CyclinH/MAT1-mediated phosphorylation of RNA polymerase 2 at Ser5 in human K562 cells up to 25 uM after 24 hrs by immunoblotting analysis; assay type: cell-based
[21] = tested on: K562; assay: Induction of apoptosis in human K562 cells assessed as caspase-3/7 activation by fluorescence assay; assay type: functional, cell-based
How it was run: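 After 24 h treatment, cells were lysed on ice for 20 min in pH 7.4 HEPES/KCl/EDTA/EGTA/0.2% CHAPS buffer with protease inhibitors and cleared at 10,000 × g for 30 min at 4 °C. Protein was equalized, then incubated for 1 h with 100 μM Ac-DEVD-AMC in PIPES buffer pH 7.3 containing DTT. Fluorescence was read at 355/460 nm; 100 μM Ac-DEVD-CHO served as the negative control.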

[22] = tested on: HCT-116; assay: Cell cycle arrest in human HCT116 cells assessed as accumulation at G1 phase at 0.2 uM after 24 hrs by propidium iodide staining-based flow cytometric analysis (reference value: 48.8%); assay type: functional; how it was run: as §2
[23] = tested on: HCT-116; assay: Cell cycle arrest in human HCT116 cells assessed as accumulation at S phase after 24 hrs by BrdU incorporation assay; assay type: functional, cell-based
How it was run: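 Sub-confluent cells were exposed to compound for 24 h, then pulse-labeled with 10 μM BrdU for 30 min at 37 °C. After ethanol (70%) fixation and 2 M HCl denaturation, cells were stained with fluorescein anti-BrdU antibody plus propidium iodide. The BrdU-positive S-phase fraction was quantified by flow cytometry (488 nm laser).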

[24] = target: T1, CDK9/cyclin T1 (Homo sapiens); assay: Inhibition of CDK9/CyclinT1-mediated phosphorylation of RNA polymerase 2 at Ser2 in human K562 cells up to 25 uM after 24 hrs by immunoblotting analysis; assay type: cell-based; how it was run: as §4
[25] = tested on: HCT-116; assay: Cell cycle arrest in human HCT116 cells assessed as accumulation at S phase at 0.2 uM after 24 hrs by propidium iodide staining-based flow cytometric analysis (reference value: 31.6%); assay type: functional; how it was run: as §2

Compound: CC[C@@H](Nc1nc(NCc2cc(Cl)ccc2O)c2ncn(C(C)C)c2n1)C(C)O (mixture of isomers)
- Activity [1]: inactive
- Activity [2]: 4.6%
- Activity [3]: inactive
- Activity [4]: 39.8%
- Activity [5]: Active
- Activity [6]: 1.5%
- Activity [7]: inactive
- Activity [8]: 28.7%
- Activity [9]: 10.9%
- Activity [10]: 31.8%
- IC50 [11]: 1.6 µM
- Activity [12]: 25.8%
- Activity [13]: 31.5%
- Ratio IC50 [14]: >9
- IC50 [15]: 2.3 µM
- Activity [16]: 39.4%
- Activity [17]: 40.7%
- IC50 [18]: 0.165 µM
- inhibition [19]: Active
- inhibition [20]: Active
- Activity [21]: Dose-dependent effect
- Activity [22]: 45.6%
- Activity [23]: Dose-dependent effect
- inhibition [24]: Active
- Activity [25]: 31.1%
